Compound activity as filed in PubChem BioAssay.
A selection: hits, their analogues and other compounds. The true share with any hit is near 1.5%.
CCR6 antagonist – CCR6 receptor antagonists, primary screen, cell-based, CHO-K1, luminescence, beta-arrestin, uHTS. CHO-K1 CCR6 PathHunter beta-arrestin, CCL20-stimulated. inhibition, % at 20 µM. 340,000 tested, 0.49% active. AID 493098, 2011;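 active means compounds whose inhibition of the agonist-driven luminescence signal at 20 µM reaches about 50%, limit read from the data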;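 further: cells stimulated with CCL20 at 14 nM final; plate controls were DMSO with CCL20 for no effect and DMSO without agonist for full effect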
CXCR6 inh – CXCR6 receptor inhibitors, primary screen, cell-based, beta-arrestin, luminescence, CHO-K1 PathHunter, 1536-well | AID 602244, 2012 | 360,000 tested, 0.36% active | inhibition, % at 20 µM | C-X-C chemokine receptor type 6 (Homo sapiens), O00574; in the data active means inhibition above about 34%, passing the limit was not always enough;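 further: antagonist mode with CXCL16 agonist at 10 nM final; 0% = 10 nM CXCL16 with DMSO and 100% = unstimulated wells without agonist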
APJ antagonist – antagonists of human apelin receptor APJ, primary screen, CHO-K1 cells, beta-arrestin complementation, luminescence; P35414; inhibition, % at 20 µM; 330,000 tested, 0.32% active; AID 2521, 2010;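 active means inhibition above about 40% at 20 µM, limit read from the data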;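 further: cells challenged with 10 nM apelin-13 agonist together with compound; plate controls were apelin-13 plus DMSO wells for no effect and DMSO wells lacking apelin-13 for full effect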
HTR2A ag – mouse Htr2a agonists via beta-arrestin recruitment, primary screen, cell-based, luminescence; CHO-K1 mHTR2A beta-arrestin complementation; percent of 30 µM serotonin response; activation, % at 7.6 µM; 360,000 tested, 0.66% active;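 active means activation above a run cutoff, the mean activation of all tested compounds plus 3 SD, cut at about 14% in these data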;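 further: 0% = plate median of compound wells and 100% = 30 µM serotonin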
NTR1 agonist – agonists of human NTR1, primary screen, imaging, U2OS cells, beta-arrestin-GFP, high content; NTR1-U2OS beta-arrestin-GFP spot imaging, agonist mode; activation, % at 20 µM; 330,000 tested, 0.17% active; AID 493036, 2011;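 active means activation at or above 40% of the spot to cytoplasm intensity ratio, with at least 20 cells analyzed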;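 further: 0% = DMSO without peptide and 100% = 100 nM NTR1 peptide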
Target sequence (P30989 whole entry, looked up): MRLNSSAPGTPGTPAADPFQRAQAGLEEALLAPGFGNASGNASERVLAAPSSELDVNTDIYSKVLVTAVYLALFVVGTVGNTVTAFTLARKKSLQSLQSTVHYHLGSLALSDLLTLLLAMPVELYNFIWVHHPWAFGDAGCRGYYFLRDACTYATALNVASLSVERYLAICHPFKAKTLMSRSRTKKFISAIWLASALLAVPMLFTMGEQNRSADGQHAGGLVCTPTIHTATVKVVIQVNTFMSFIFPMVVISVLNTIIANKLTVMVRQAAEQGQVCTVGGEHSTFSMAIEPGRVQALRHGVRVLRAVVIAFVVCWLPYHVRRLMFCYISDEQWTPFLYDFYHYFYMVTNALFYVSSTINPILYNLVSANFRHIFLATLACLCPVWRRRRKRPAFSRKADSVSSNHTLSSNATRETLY
APJ agonist – agonists of human apelin receptor APJ, primary screen, CHO-K1 cells, PathHunter beta-arrestin, luminescence; 0% DMSO wells, 100% apelin; 330,000 tested, 0.11% active; activation, % at 20 µM; AID 2520, 2010;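 active means activation more than six SD over the plate average, tested at 20 µM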;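 further: 0% = DMSO alone and 100% = apelin-13 at 10 nM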
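Test system – PathHunter CHO-K1 APJ (AGTRL-1) beta-arrestin reporter cells · Input – 1000 cells/well · Compound – single test compound dose, 20 µM final, 1% DMSO · Times – compound stimulation 90 min at 25 °C, detection 60 min · Technique – beta-gal luminescence · Read-out basis – APJ–arrestin association signal · Control set – negative DMSO alone, positive Apelin-13 at 10 nM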
APJ ag confirm – agonists of human apelin receptor APJ, confirmation, cell-based, single concentration, CHO-K1, beta-arrestin, luminescence | 310 tested, 10% active | CHO-K1 APJ PathHunter beta-arrestin | shares compounds with APJ agonist | activation, % at 20 µM;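 active means activation above 40%, taking the highest of four retests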;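 further: plate controls were DMSO wells for no effect and apelin-13 at 10 nM for full effect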
APJ antag confirm – APJ antagonists blocking beta-arrestin recruitment, confirmation, cell-based, luminescence, single concentration, uHTS hits | shares compounds with APJ antagonist | antagonist mode | inhibition, % at 20 µM | 950 tested, 66% active | AID 2766, 2010; in the data active means inhibition above about 50%
NTR1 ag conf – NTR1 agonists, single-dose retest, confirmation, imaging, U2OS cells, beta-arrestin-GFP, single concentration. shares compounds with NTR1 agonist. NTR1-U2OS beta-arrestin-GFP translocation imaging. activation, % at 20 µM. 480 tested, 38% active. AID 504550, 2011;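 active means mean activation at 20 µM of at least 40%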;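 further: 0% = DMSO without peptide and 100% = 100 nM NTR1 peptide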
Active calls of the source: *; x = no result given.

SMILES	CCR6 antagonist	CXCR6 inh	APJ antagonist	HTR2A ag	NTR1 agonist	APJ agonist	others
O=[N+]([O-])c1cccnc1N1CCCNCC1	0	2	-23	32*	-2	-5
Cc1cc(C=C2C(=O)NC(=S)NC2=O)c(C)n1-c1ccc2c(c1)OCO2	35	-2	5	16*	7	6
O=C1NC(=O)N(c2ccccc2F)C(=O)/C1=C/c1cn(CC(=O)N2CCOCC2)c2ccccc12	25	x	-2	x	42*	-1	NTR1 ag conf=32
O=C(Cn1ncn2c(cc3cc(F)ccc32)c1=O)N1CCC2(CC1)OCCO2	3	2	3	4	0	10
COC(=O)C1=C(c2ccc(F)cc2OCc2ccccc2)C[C@@H]2CC[C@H]1N2C(=O)NCC1CC1	6	12	13	-3	-1	-4
CC[C@H](C)C1OC(=O)[C@@H](C)[C@@H](CC)NC(=O)[C@H](C)N(C)C(=O)C(C)(C)C(=O)C(C)NC(=O)[C@H](Cc2ccc(OC)cc2)N(C)C(=O)[C@H](C(C)C)N(C)C(=O)CNC(=O)[C@H](CC(C)C)N(C)C(=O)CNC1=O (stereo partly drawn)	x	8	x	21*	x	x
CN(C)C(=O)Oc1ccc2nnc3ccnn3c2c1	5	-6	7	1	-1	-2
Nc1c(C(=O)OCc2ccccc2)c2nc3ccccc3nc2n1Cc1cccs1	0	33	63*	-8	14	-11	APJ antag confirm=-11
CCOc1ccc(N2C(=O)/C(=C/c3ccco3)C(=O)NC2=S)cc1	79*	58*	10	1	0	0
COC(=O)C[C@]1(C(=O)OC)CN(C#N)N(c2ccc(Cl)cc2)C12c1ccccc1-c1ccccc12	19	22	13	-5	41*	4	NTR1 ag conf=62*
Cc1c(C)c2ccc(OCC(=O)N3C[C@H]4C[C@@H](C3)c3cccc(=O)n3C4)c(C)c2oc1=O	2	6	18	2	3	-3
CCCCn1c(NC(=O)c2ccc(Br)o2)c(C(=O)OCC)c2nc3ccccc3nc21	43	23	63*	-6	-1	-11
O=C(CN1CCCCC1)c1ccc2c(c1)OCO2	10	4	18	2	0	-3
CCC1CCCCN1CC(=O)c1ccc(OC(F)F)cc1 (stereo not drawn)	25	8	44*	-2	-1	-5	APJ antag confirm=52*
O=C1/C(=C/c2ccccc2)C[C@@]2(O)[C@H]3Cc4ccc(O)c5c4[C@@]2(CCN3CC2CC2)C1O5 (stereo partly drawn)	80*	58*	56*	1	35	-9	APJ antag confirm=93*
O=[N+]([O-])c1ccc(N2CCNCC2)cc1N1CCCCC1	13	-6	4	8	1	-3
N=C(N)c1c(O)n(C2CCCCC2)c(=O)n(C2CCCCC2)c1=O	27	-10	14	1	54*	5	NTR1 ag conf=36
Cc1ccc(N2C(=O)NC(=O)/C(=C/c3cnn(-c4ccc(C)cc4)c3)C2=O)cc1	49	43*	12	0	0	0
CN1C(=O)C(=Cc2ccc(N3CCCCCC3)o2)C(=O)N(C)C1=S	34	19	47*	-3	-2	-6	APJ antag confirm=79*
CCCCn1c(O)c(C(=O)/C=C/c2c[nH]c3ccccc23)c(=O)[nH]c1=O	-6	-7	4	1	0	-1
COc1ccccc1-n1c(-c2ccccc2Br)nc2ccccc2c1=O	4	7	-4	2	0	-4
CCOc1cc2[nH]c(=S)n(CCCC(=O)N3CCC4(CC3)OCCO4)c(=O)c2cc1OCC	-9	-1	2	0	-1	35*	APJ ag confirm=22
N#Cc1c(/N=C/c2ccc(O)cc2O)sc2c1C1CCN2CC1	39	8	42*	1	-2	-7	APJ antag confirm=36
O=C1NC(=O)C(=Cc2ccc(SC3CCCCC3)o2)C(=O)N1	6	-8	13	6	50*	0	NTR1 ag conf=68*
O=C(/C=C/c1ccc(F)cc1)NC(=S)N1C[C@H]2C[C@H](C1)c1cccc(=O)n1C2	6	2	-35	5	0	-1
SMILES	CCR6 antagonist	CXCR6 inh	APJ antagonist	HTR2A ag	NTR1 agonist	APJ agonist	others
CCNc1nc(NC(C)(C)C)nc(SC)n1	2	4	-13	0	4	-5
COc1cc(CNCCc2c[nH]c3ccccc23)cc(OC)c1	3	-1	-10	8	1	0
Cc1nc2cc(-c3ccc(Cl)cc3)nn2c(C)c1CCC(=O)N1CCC2(CC1)OCCO2	15	-3	x	1	x	x
COc1cc(CNCCc2c[nH]c3ccccc23)cc(OC)c1OC	x	-10	x	-4	x	x
CN1CCC(c2c[nH]c3ccccc23)C1 (stereo not drawn)	-7	4	8	4	2	-1
O=C1c2cccc(N3CCNCC3)c2C2CCCCN12 (stereo not drawn)	x	0	x	-1	x	x
COc1ccc(OC)c(N=Cc2c(O)n(Cc3ccccc3)c(=S)[nH]c2=O)c1	12	3	-7	3	59*	3	NTR1 ag conf=65*
C=CCn1c(O)c(C(CC)=Nc2cccc(C(=O)O)c2)c(=O)[nH]c1=O	-2	-5	-7	1	2	-1
Clc1ccc2c(c1)C(c1ccccc1Cl)=NCc1nnc(N3CCN(CCOc4ccccc4)CC3)n1-2	-3	0	-4	7	4	2
Cc1cc(OCC(=O)OC(C)(C)C)c2c3c(c(=O)oc2c1)CCC3	5	7	5	2	4	-7
O=C1NC(=O)N(c2ccccc2)C(=O)/C1=C\C=C\c1ccccc1	33	53*	0	1	74*	6	NTR1 ag conf=49*
CCN(C(=O)COC(=O)c1cc(C)n(C2CC2)c1C)c1ccccc1	17	12	4	-8	-1	-2
